Assay results as given in ChEMBL document CHEMBL1132437, “Synthesis and antimicrobial activity of 4H-4-oxoquinolizine derivatives: consequences of structural modification at the C-8 position” (1999).
≈ marks a conversion by molar mass, not a printed value.

Key:
Staphylococcus aureus [1] = test: In vivo efficacy against Staphylococcus aureus NCTC 10649M in mouse protection test after p.o. administration.; assay type: functional
Outline: (§1)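 Mouse protection model: mice infected intravenously with 100-fold LD50 of the organism. Compound given by subcutaneous injection or oral gavage at 1 and 5 h after infection, over a dose range. Deaths tracked for 7 days post-inoculation. ED50 is the dose giving 50% survival of treated mice over the trial.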

Mus musculus [2] = test: In vivo efficacy against Staphylococcus aureus NCTC 10649M in mouse protection test after administration by subcutaneous administration; assay type: functional; conditions: sc; outline: as §1
Staphylococcus aureus [3] = test: In vitro antibacterial activity against gram-positive Staphylococcus aureus NCTC 10649M
Burkholderia cepacia [4] = test: In vitro antibacterial activity against gram negative Pseudomonas cepacia 2961; assay type: functional
Outline: (§2)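 Agar dilution MIC determination following the National Committee for Clinical Laboratory Standards recommendations.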

Escherichia coli [5] = test: In vitro antibacterial activity against gram negative Escherichia coli KNK 437; assay type: functional; outline: as §2
Enterococcus faecium = test: In vitro antibacterial activity against gram-positive Enterococcus faecium ATCC 8043; assay type: functional; outline: as §2
Escherichia coli [6] = test: In vivo efficacy against Escherichia coli JUHL in mouse protection test after p.o. administration.; assay type: functional; outline: as §1
Pseudomonas aeruginosa [7] = test: In vivo efficacy against Pseudomonas aeruginosa 5007 in mouse protection test after administration by oral gavage; assay type: functional; outline: as §1
Pseudomonas aeruginosa [8] = test: In vivo efficacy against Pseudomonas aeruginosa 5007 in mouse protection test after subcutaneous administration; assay type: functional; outline: as §1
Staphylococcus aureus [9] = test: In vitro antibacterial activity against gram-positive Staphylococcus aureus 1775; assay type: functional; outline: as §2
Escherichia coli [10] = test: In vivo efficacy against Escherichia coli JUHL in mouse protection test after subcutaneous administration; assay type: functional; outline: as §1
Pseudomonas aeruginosa [11] = test: In vitro antibacterial activity against Gram-negative Pseudomonas aeruginosa 5007; assay type: functional; conditions: Pseudomonas aeruginosa; read-out: MIC; outline: as §2
Mus musculus [12] = test: IIn vivo efficacy against Escherichia coli JUHL in mouse protection test after by oral gavage; assay type: functional; outline: as §1
Streptococcus pyogenes = test: In vitro antibacterial activity against gram positive Streptococcus pyogenes 930; assay type: functional; conditions: Streptococcus pyogenes; read-out: MIC; outline: as §2
Pseudomonas aeruginosa [13] = test: In vitro antibacterial activity against gram negative P. aeruginosa DPHP 5263; assay type: functional; conditions: Pseudomonas aeruginosa, DPHP 5263; read-out: MIC; outline: as §2
Staphylococcus aureus [14] = test: In vivo efficacy against Staphylococcus aureus NCTC 10649M in mouse; assay type: functional; conditions: Staphylococcus aureus; read-out: ED50; outline: as §1
Staphylococcus aureus [15] = test: In vitro antibacterial activity against gram-positive Staphylococcus aureus NCTC 10649M; assay type: functional; conditions: Staphylococcus aureus, NCTC 10649; read-out: MIC; outline: as §2
Mus musculus [16] = test: In vivo efficacy against Streptococcus pneumoniae ATCC 6303 in mouse protection test after administration by oral gavage; assay type: functional; outline: as §1
Mus musculus [17] = test: In vivo efficacy against Escherichia coli JUHL in mouse protection test after administration by oral gavage; assay type: functional; outline: as §1
Mus musculus [18] = test: In vivo antibacterial activity (dose protecting 50% mice)against Gram-positive S aureus NCTC 10649M after subcutaneous administration.; assay type: functional; conditions: sc; outline: as §1
Mus musculus [19] = test: In vivo efficacy against Escherichia coli JUHL in mouse protection test after by oral gavage; assay type: functional; outline: as §1
Burkholderia cepacia [20] = test: In vitro antibacterial activity against gram negative P. cepacia 2961
Burkholderia cepacia [21] = test: In vitro antibacterial activity against Pseudomonas cepacia 2961 a ciprofloxacin resistant strain; assay type: functional
Outline: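 MIC by agar dilution following National Committee for Clinical Laboratory Standards recommendations. P. cepacia 2961 is a ciprofloxacin-resistant strain; S. pyogenes 930 is erythromycin-resistant.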

Mus musculus [22] = test: In vivo efficacy against Streptococcus pneumoniae ATCC 6303 in mouse protection test […].; assay type: functional; outline: as §1
Streptococcus pneumoniae = test: In vivo efficacy against Streptococcus pneumoniae ATCC 6303 in mouse protection test after s.c. administration.; assay type: functional; outline: as §1
Mus musculus [23] = test: In vivo efficacy against Staphylococcus aureus NCTC 10649M in mouse protection test after sub cutaneous administration; assay type: functional; outline: as §1
Mus musculus [24] = test: InIn vivo efficacy against Escherichia coli JUHL in mouse protection test after administration by oral gavage; assay type: functional; outline: as §1
Mus musculus [25] = test: IIn vivo efficacy against Streptococcus pneumoniae ATCC 6303 in mouse protection test after administration by oral gavage; assay type: functional; outline: as §1
Mus musculus [26] = test: In vivo efficacy against Staphylococcus aureus NCTC 10649M in mouse protection test after subcutaneous administration.; assay type: functional; conditions: sc; outline: as §1
Mus musculus [27] = test: In vivo efficacy against Streptococcus pneumoniae ATCC 6303 after subcutaneous administration; assay type: functional; conditions: sc; outline: as §1
Mus musculus [28] = test: In vivo efficacy against Streptococcus pneumoniae ATCC 6303 after administration by oral gavage; assay type: functional; outline: as §1
Mus musculus [29] = test: IIn vivo efficacy against Escherichia coli JUHL in mouse protection test after administration by oral gavage.; assay type: functional; outline: as §1
Mus musculus [30] = test: In vivo efficacy against Pseudomonas aeruginosa 5007 in mouse protection test […]; assay type: functional; outline: as §1
Mus musculus [31] = test: n vivo efficacy against Streptococcus pneumoniae ATCC 6303 in mouse protection test after administration by oral gavage; assay type: functional; outline: as §1
[32] = Staphylococcus aureus, po, read-out: ED50
[33] = Escherichia coli, po, read-out: ED50
[34] = Burkholderia cepacia, read-out: MIC
[35] = Escherichia coli, read-out: MIC
[36] = Enterococcus faecium, ATCC 8043, read-out: MIC
[37] = Staphylococcus aureus, read-out: MIC
[38] = Escherichia coli, sc, read-out: ED50
[39] = Pseudomonas aeruginosa, sc, read-out: ED50
[40] = Pseudomonas aeruginosa, po, read-out: ED50

| SMILES | MIC (Pseudomonas aeruginosa [11]) [µg/mL] | MIC (Burkholderia cepacia [4]; [34]) [µg/mL] | MIC (Streptococcus pyogenes) [µg/mL] | MIC (Pseudomonas aeruginosa [13]) [µg/mL] | MIC (Staphylococcus aureus [15]) [µg/mL] | MIC (Escherichia coli [5]; [35]) [µg/mL] | MIC (Enterococcus faecium; [36]) [µg/mL] | MIC (Staphylococcus aureus [9]; [37]) [µg/mL] | ED50 (Staphylococcus aureus [1]; [32]) [mg/kg] | ED50 (Staphylococcus aureus [14]) [mg/kg] | ED50 (Escherichia coli [10]; [38]) [mg/kg] | ED50 (Pseudomonas aeruginosa [8]; [39]) [mg/kg] | ED50 (Pseudomonas aeruginosa [7]; [40]) [mg/kg] | other results |
| --- | --- | --- | --- | --- | --- | --- | --- | --- | --- | --- | --- | --- | --- | --- |
| Cc1c(N2C[C@@H]3CCN[C@@H]3C2)c(F)cn2c(=O)c(C(=O)O)cc(C3CC3)c12 (stereo in doubt) | – | – | – | – | – | – | – | – | 1.5 | – | – | – | – | ED50 (Mus musculus [2]): 0.6 mg/kg; MIC (Staphylococcus aureus [3]): 0.05 µg/mL (≈ 0.135 µM); MIC (Burkholderia cepacia [4]): 0.78 µg/mL (≈ 2.1 µM); MIC (Escherichia coli [5]): 0.1 µg/mL (≈ 0.269 µM); MIC (Enterococcus faecium): 0.1 µg/mL (≈ 0.269 µM); ED50 (Escherichia coli [6]; [33]): 1.1 mg/kg; ED50 (Pseudomonas aeruginosa [7]): 17.9 mg/kg; ED50 (Pseudomonas aeruginosa [8]): 5 mg/kg; MIC (Staphylococcus aureus [9]): 3.1 µg/mL (≈ 8.35 µM); ED50 (Escherichia coli [10]): 0.5 mg/kg |
| CN[C@@H]1CN(c2c(F)cn3c(=O)c(C(=O)O)cc(C4CC4)c3c2C)C[C@@H]1C | 0.39 (≈ 1.04 µM) | 1.56 (≈ 4.18 µM) | 0.1 (≈ 0.268 µM) | 6.1 (≈ 16.3 µM) | 0.02 (≈ 0.0536 µM) | 0.1 (≈ 0.268 µM) | 0.1 (≈ 0.268 µM) | 0.39 (≈ 1.04 µM) | – | 1.3 | 0.5 | – | – | ED50 (Mus musculus [12]): 2.7 mg/kg |
| COCCN[C@H]1CCN(c2c(F)cn3c(=O)c(C(=O)O)cc(C4CC4)c3c2C)C1 | 1.56 (≈ 3.87 µM) | 0.78 (≈ 1.93 µM) | 0.39 (≈ 0.967 µM) | 12.5 (≈ 31 µM) | 0.05 (≈ 0.124 µM) | 0.39 (≈ 0.967 µM) | 0.39 (≈ 0.967 µM) | 1.56 (≈ 3.87 µM) | 18.1 | 6.1 | 2.5 | – | – | ED50 (Mus musculus [19]): > 10 mg/kg |
| Cc1c(N2CCC3(CCCC3N)C2)c(F)cn2c(=O)c(C(=O)O)cc(C3CC3)c12 (stereo not drawn) | – | – | – | 6.2 (≈ 15.5 µM) | 0.05 (≈ 0.125 µM) | 0.2 (≈ 0.501 µM) | 0.1 (≈ 0.25 µM) | 0.78 (≈ 1.95 µM) | – | – | – | – | – | MIC (Burkholderia cepacia [20]): 0.78 µg/mL (≈ 1.95 µM); MIC (Burkholderia cepacia [21]): 3.1 µg/mL (≈ 7.76 µM) |
| Cc1c(N2CC[C@H](C)C(N)C2)c(F)cn2c(=O)c(C(=O)O)cc(C3CC3)c12 (single isomer, unassigned) | – | – | – | – | – | – | – | – | – | – | – | > 32 | > 50 | ED50 (Mus musculus [22]): 5.2 mg/kg; ED50 (Streptococcus pneumoniae): 8 mg/kg; ED50 (Staphylococcus aureus [1]): 6.3 mg/kg; ED50 (Escherichia coli [6]): 12.5 mg/kg; ED50 (Mus musculus [23]): 1.2 mg/kg; ED50 (Escherichia coli [10]): 2 mg/kg |
| Cc1c(N2CC[C@H](NCCF)C2)c(F)cn2c(=O)c(C(=O)O)cc(C3CC3)c12 | 0.78 (≈ 1.99 µM) | 3.1 (≈ 7.92 µM) | 0.1 (≈ 0.255 µM) | 12.5 (≈ 31.9 µM) | 0.01 (≈ 0.0255 µM) | 0.2 (≈ 0.511 µM) | 0.1 (≈ 0.255 µM) | 0.39 (≈ 0.996 µM) | 7.5 | 1.1 | 4.9 | > 32 | > 50 | ED50 (Mus musculus [31]): 9.9 mg/kg; ED50 (Escherichia coli [6]; [33]): 17.2 mg/kg |

The next lines start with results.

| MIC (Pseudomonas aeruginosa [11]) [µg/mL] | MIC (Burkholderia cepacia [4]; [34]) [µg/mL] | MIC (Streptococcus pyogenes) [µg/mL] | MIC (Pseudomonas aeruginosa [13]) [µg/mL] | MIC (Staphylococcus aureus [15]) [µg/mL] | MIC (Escherichia coli [5]; [35]) [µg/mL] | MIC (Enterococcus faecium; [36]) [µg/mL] | MIC (Staphylococcus aureus [9]; [37]) [µg/mL] | SMILES | ED50 (Staphylococcus aureus [1]; [32]) [mg/kg] | ED50 (Staphylococcus aureus [14]) [mg/kg] | ED50 (Escherichia coli [10]; [38]) [mg/kg] | ED50 (Pseudomonas aeruginosa [8]; [39]) [mg/kg] | ED50 (Pseudomonas aeruginosa [7]; [40]) [mg/kg] | other results |
| --- | --- | --- | --- | --- | --- | --- | --- | --- | --- | --- | --- | --- | --- | --- |
| – | 1.56 (≈ 4.2 µM) | – | – | 0.02 (≈ 0.0538 µM) | 0.2 (≈ 0.538 µM) | 0.05 (≈ 0.135 µM) | – | Cc1c(N2C[C@@H]3CCN[C@@H]3C2)c(F)cn2c(=O)c(C(=O)O)cc(C3CC3)c12 (stereo in doubt; 3gg) | – | 5 | 0.4 | 6.4 | – | ED50 (Mus musculus [16]): 7.6 mg/kg; ED50 (Mus musculus [17]): 2.5 mg/kg; ED50 (Pseudomonas aeruginosa [7]): 39.1 mg/kg; MIC (Staphylococcus aureus [9]): 0.39 µg/mL (≈ 1.05 µM); ED50 (Mus musculus [18]): 0.7 mg/kg |
| – | 0.78 (≈ 2.1 µM) | – | 0.62 (≈ 1.67 µM) | 0.1 (≈ 0.269 µM) | 0.39 (≈ 1.05 µM) | 0.2 (≈ 0.538 µM) | 6.2 (≈ 16.7 µM) | Cc1c(N2C[C@H]3CCN[C@H]3C2)c(F)cn2c(=O)c(C(=O)O)cc(C3CC3)c12 | 5 | – | 0.8 | 18 | > 50 | ED50 (Streptococcus pneumoniae; Streptococcus pneumoniae, sc, read-out: ED50): 2.3 mg/kg; ED50 (Mus musculus [24]): 10 mg/kg; ED50 (Mus musculus [25]): 11.2 mg/kg; ED50 (Mus musculus [26]): 1.5 mg/kg |
| – | 0.39 (≈ 1.13 µM) | – | – | 0.02 (≈ 0.0579 µM) | 0.02 (≈ 0.0579 µM) | 0.02 (≈ 0.0579 µM) | 0.78 (≈ 2.26 µM) | Cc1c(N2CC[C@H](N)C2)c(F)cn2c(=O)c(C(=O)O)cc(C3CC3)c12 (stereo in doubt; 3i) [ABT-719] | 3 | 0.8 | 0.3 | 0.5 | – | ED50 (Mus musculus [27]): 2.6 mg/kg; ED50 (Mus musculus [28]): 10 mg/kg; ED50 (Mus musculus [29]): 8.3 mg/kg; ED50 (Mus musculus [30]): 2.9 mg/kg |
